Calb biofilm kill: mixtures killing C. albicans biofilm. C. albicans biofilm persisters + clotrimazole, fluorescence viability; primary screen in compound mixtures of four per well. inhibition, % at 7.6 µM. 120,000 compounds, 0.02% hits;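 active means inhibition above 30.3% in the primary screen of four-compound pools, then above 30% when the compound was retested; inconclusive means passed the primary limit but could not be retested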;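 further: compounds exposed to preformed 24 h biofilms for 48 h; 0% = untreated biofilm control and 100% = clotrimazole plus chlorhexidine kill blank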
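Assay system: C. albicans biofilms / Medium: RPMI/MOPS medium, pH 7.0 / Schedule: biofilm formation 24 h, compound exposure 48 h, 37 °C / Measured by: Alamar Blue fluorescence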
Pf gamet viab: inhibitors of late stage P. falciparum gametocyte viability; P. falciparum stage V gametocytes, ATP luminescence, 24 h; inhibition, % at 10.9 µM; 150,000 compounds, 0.065% hits;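 active means inhibition above the mean plus 3 SD of compounds within the control limits, set per campaign, cut at about 38% in these data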;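 further: 0% = DMSO wells and 100% = medium only without gametocytes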
ROMK primary: modulates human ROMK potassium channel activity. P48048. Tet-inducible ROMK, thallium flux fluorescence; actives lie on both sides. B-score at 10 µM. 130,000 compounds, 2% hits. AID 1918;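 active means signal ratio slope over the read window, or its plate-corrected B-score, at least 3 SD from the plate mean, either direction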;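 further: B-score of the F/F0 ratio slope over 7 to 12 s after thallium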
Target sequence (P48048 whole entry, looked up): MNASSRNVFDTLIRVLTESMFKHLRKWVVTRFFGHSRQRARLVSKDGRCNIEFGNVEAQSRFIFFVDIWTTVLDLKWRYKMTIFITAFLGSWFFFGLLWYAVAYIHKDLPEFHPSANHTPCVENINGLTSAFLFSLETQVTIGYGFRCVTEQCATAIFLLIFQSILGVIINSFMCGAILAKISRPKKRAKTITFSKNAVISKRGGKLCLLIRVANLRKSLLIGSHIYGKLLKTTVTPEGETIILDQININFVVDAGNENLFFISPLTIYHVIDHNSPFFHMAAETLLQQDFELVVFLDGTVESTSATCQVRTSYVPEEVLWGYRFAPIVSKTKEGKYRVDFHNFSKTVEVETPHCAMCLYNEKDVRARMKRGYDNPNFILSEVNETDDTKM
ROMK retest: confirmation of human ROMK potassium channel modulators. shares compounds with ROMK primary. ROMK thallium flux, fluorescence ratio; hits give low values. normalized thallium flux (F/F0 slope) at 10 µM. 3,000 compounds, 54% hits. AID 1917;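 active means Flux at 10 µM at least 3 SD below or above vehicle control mean in one or both replicates; inconclusive means no clear call, values can overlap the other calls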
Active calls of the source: *; ? = inconclusive; nt = not tested or not shown. Only a selection was taken, and hits are over-represented in it overall.

SMILES	Calb biofilm kill	Pf gamet viab	ROMK primary	ROMK retest
CSc1nc(-c2ccc(N(C)C)cc2)c(C#N)c(=O)n1C	13.2	nt	nt	nt
CCn1c(C(=O)N2CCC(C(=O)NCCCSC3CCCCC3)CC2)cc2sccc21	nt	nt	nt	?
COc1ccc(C(C(=O)NC2CCCC2)N(C(=O)c2ccoc2C)c2ccc(C)c(C)c2)cc1 (stereo not drawn)	8.9	20.6	0.0141	nt
CC1CCCN(C(C(=O)NC2CCCCC2)c2cc3c(cc2[N+](=O)[O-])OCO3)C1 (stereo not drawn)	12.3	-9.7	-1.44	nt
CN(NS(=O)(=O)c1ccc(Cl)cc1)c1nc(C(F)(F)F)nc2ccccc12	8.8	nt	nt	nt
O=C(c1ccc(Br)cc1)c1cc([N+](=O)[O-])ccc1N1CCOCC1	21.6	-9.6	4.47*	0.0961
Cc1ccccc1C(=O)Nc1ccc(Br)c(C)n1	nt	-3.5	nt	nt
O=C(COC(=O)c1sc2ccccc2c1Cl)Nc1ncc(Cl)cc1Cl	-3.1	0.3	-0.372	nt
COc1ccc(Cn2nnnc2C(c2ccc(F)cc2)N2CCN(C3CCCC3)CC2)cc1 (stereo not drawn)	nt	-51.2	-4.25*	0.0532*
Nc1nonc1C(=O)NCCNS(=O)(=O)c1ccc(Br)cc1	nt	7.1	nt	nt
Cc1ccc(NC(=O)CN(C)C2CCCCC2)cc1Br	13.9	-3.4	-1.05	nt
CSc1ccc(CN2C(=O)NC3(CCCCCCC3)C2=O)cc1	4.3	8.9	-0.00597	nt
COc1ccccc1CN(Cc1cc2cc(C)ccc2[nH]c1=O)Cc1nnnn1CC1CCCO1 (stereo not drawn)	nt	nt	-1.67	nt
COC(=O)[C@@]1(Cc2ccc(OC)cc2)[C@H]2c3cc(C(=O)N4CCCC4)n(Cc4ccc(OC)c(OC)c4)c3C[C@H]2CN1C(=O)c1ccccc1	11.2	nt	-3.55	nt
COc1ccc2c(Cl)c(C(=O)N/N=C/c3ccc4c(c3)OCO4)sc2c1	nt	-13.8	0.0496	nt
NC(=O)c1cc(-c2ccccc2)nc(Oc2ccccc2)n1	nt	nt	-3.64*	0.0774
C=CCn1c(-c2cc3cccc(OC)c3o2)n[nH]c1=S	8.6	-2.3	-0.397	nt
COc1ccc2c(n1)Sc1nc3ccccc3nc1N2	12.9	nt	nt	0.0566*
Nc1cc(=O)[nH]c(N2CCN(c3ccccc3)CC2)n1	-0.1	6.7	0.485	nt
CCN(CC)c1ccc(/C=C/C(=O)c2cccnc2)cc1	8.6	9.7	-0.651	nt
Oc1c(Br)cc(Cl)cc1C=Nc1ccc(N2CCOCC2)cc1	23.1	nt	0.572	nt
COc1cc(/C=C(\C#N)C(=O)NC2CCCCC2C)ccc1OS(=O)(=O)c1ccc(C)cc1 (stereo not drawn)	0.0	-3.4	nt	nt
Cc1ccc(-n2cc(CNC(C)c3cnn(C)c3)c(-c3ccc(F)cc3)n2)cc1 (stereo not drawn)	7.6	nt	-2.65*	0.0508*
CC(=O)CSc1nc2cc3c(cc2cc1C#N)OCCO3	22.9	8.2	-3.26*	0.0543*
CCOC(=O)C1=C(C)NC(C)=C(C(=O)OCC)C1c1cccs1	12.0	-19.1	nt	nt
SMILES	Calb biofilm kill	Pf gamet viab	ROMK primary	ROMK retest
Cc1c(Cl)cccc1NC(=O)CNC(=O)c1ccco1	nt	0.4	nt	nt
COc1ccc(N=Cc2c(O)c3ccccc3n2C(C)=O)cc1	-0.5	0.1	nt	0.0335*
O=C(NCC1CCCO1)C(c1cccs1)N(Cc1cccs1)C(=O)c1ccc(-c2ccccc2)[nH]1 (stereo not drawn)	12.2	nt	-2.22	nt
Cc1cc(O)ccc1NC(=O)Cc1cccc2ccccc12	nt	5.9	nt	nt
COc1cccc(CNC(=O)CSCc2cnn(-c3ccccc3)c2-n2cccc2)c1OC	nt	3.2	-3.33*	0.0786
CCN1C[C@@H]2[C@@H]3C(=O)N(Cc4ccccc4)C(=O)[C@@H]3[C@](Cc3ccccc3)(C1=O)N2C(=O)c1ccc(Br)cc1	nt	-31.3	nt	nt
O=C1c2cccc3c([N+](=O)[O-])ccc(c23)C(=O)N1c1ccccn1	nt	nt	-1.78	nt
Cc1ccc(-n2c(=O)c3c4c(sc3n3c(=S)[nH]nc23)CCC4)cc1	12.6	1.0	nt	nt
O=C(NCc1ccco1)c1ccc(-c2csnn2)cc1	3.4	-4.7	nt	nt
O=C(O)c1ccc(CNCc2c(Cl)cccc2Cl)cc1	nt	13.1	nt	nt
CC1(C)CC(=O)C=C(NC2=CC3OC(c4ccccc4)OCC3OC2=O)C1 (stereo not drawn)	7.9	-2.8	-2.88	nt
Cc1cccc(-c2nc(CSCC(=O)N3CCN(c4ccccn4)CC3)c(C)o2)c1	nt	22.4	-4.31*	0.0529*
CC(=O)c1cc2ccc(O)cc2oc1=O	17.8	4.2	-6.4*	0.0504*
O=C(Nc1ccnc(-c2cccnc2)n1)c1ccc(Cl)c(Cl)c1	nt	nt	1.84	nt
COCCOC(=O)c1[nH]c2c(c1C)C(=O)CC(c1cccs1)C2 (stereo not drawn)	32.2	-21.1	1.06	nt
CCN1C(C(=O)c2ccccc2)=C(Nc2ccccc2C)c2ccccc2S1(=O)=O	18.6	-2.0	nt	nt
O=C(NCCN1CCOCC1)c1ccccc1[N+](=O)[O-]	nt	-1.4	3.05*	0.0889
CCOC(=O)C1=C(c2ccccc2)NC(SC)=C(C#N)C1c1cccnc1 (stereo not drawn)	2.3	-14.5	-0.118	nt
Cn1nnc(NC(=O)C(c2ccccc2)c2ccccc2)n1	nt	-11.8	nt	nt
Cc1cc(C)c(S(=O)(=O)Nc2ncccc2C)c(C)c1	nt	0.1	nt	nt
CC(C)(C)c1ccc(OCCCNCc2ccccc2)cc1	19.3	3.5	-0.905	nt
Cc1cccc(C(=O)Nc2cccc(Br)c2)c1[N+](=O)[O-]	8.6	-4.4	0.0563	nt
COc1ccc(OC)c(CN2CCN(Cc3cccc4ccccc34)CC2)c1	13.6	-17.0	-3.89*	0.0499*
CCC1CCCCN1S(=O)(=O)c1ccc(S(=O)(=O)N(Cc2ccccn2)CC2CCCO2)cc1 (stereo not drawn)	10.1	-18.9	-2.4	nt
Cc1ccc(S(=O)(=O)N2CCCOC2CNC(=O)C(=O)NCc2ccncc2)cc1 (stereo not drawn)	16.0	11.9	-0.0412	nt
SMILES	Calb biofilm kill	Pf gamet viab	ROMK primary	ROMK retest
Cc1ccc(NC(=S)NCc2ccco2)c(C)c1	16.6	-9.3	-0.419	nt
O=C(NC1CCCCC1)C(c1cccnc1)N(C(=O)CCl)c1cccc(Cl)c1 (stereo not drawn)	3.1	7.8	-3.33*	0.051*
N#C/C(=N\Nc1cccc(C(F)(F)F)c1)C(=O)c1ccsc1	18.4	-23.1	nt	nt
C=CCOc1ccc(/C=C2\SC(N3CCCCC3)=NC2=O)cc1	nt	7.1	nt	nt
COc1cc(Cl)ccc1NC(=S)N(CCCN1CCOCC1)Cc1cn(C)c2ccccc12	3.6	nt	-1.89	nt
CSc1cccc(NC(=O)C2CCN(C(=O)c3ccccc3C)CC2)c1	17.9	5.5	0.513	nt
COc1ccc(O)c(/C=N/NC(=O)c2cc(=O)[nH]c3ccccc23)c1	7.5	-30.2	nt	nt
CCO[C@@H]1OC(C(=O)NCc2nc3ccccc3[nH]2)=C[C@H](c2ccc(C(F)(F)F)cc2)[C@H]1CCCO	19.7	3.3	nt	nt
O=C(/C=C/c1ccc(Br)cc1)N1CCN(c2cccc(C(F)(F)F)c2)CC1	18.6	nt	nt	0.0775
COc1ccc(C(=O)/C=C/C(=O)N(Cc2ccccc2OC)C(C(=O)NC2CCCCC2)c2ccncc2)c(O)c1 (stereo not drawn)	9.6	2.0	-3.73*	0.0663*
CCOC(=O)Nc1ccc2c(c1)nc(CN1CCCCC1)n2C	8.3	nt	0.538	nt
Cc1cc2nnc(SCC(=O)NCc3cccs3)n2c(N)n1	nt	-13.7	nt	nt
O=C(c1ccc(Cl)cc1)c1cc([N+](=O)[O-])ccc1N1CCOCC1	7.3	nt	1.7	nt
